Compound activity: PubChem, The Scripps Research Institute Molecular Screening Center
This is a sample that favours compounds with a hit; in the whole collection about 4.6% have one here.
OX1R antag-1 = human HCRTR1 antagonism; inhibition, % at 5 µM; O43613; CHO/OX1R cells, Fluo-8 calcium fluorescence, orexin A; 330,000 compounds, 0.43% hits;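 active = inhibition above its plate's threshold, mean inhibition of all tested compounds on the plate plus 3 SD, cut at about 37% in these data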;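 note: 0% = orexin A challenge wells and 100% = SB-334867-A antagonist wells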
OX1R antag-2 = blocks the human orexin 1 receptor; O43613; OX1R-expressing cells, FRET antagonist read-out; inhibition, % at 6.6 µM; 330,000 compounds, 1.8% hits; AID 485270; in the data active = inhibition mostly above about 38%, no sharp cut-off; inactive = mostly below about 40%;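 note: 0% = agonist challenge alone and 100% = reference antagonist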
TAAR1 ag = agonists of human TAAR1; CHO RD-HGA16 TAAR1, Fluo-8 calcium fluorescence; vehicle wells 0%, saturating PEA agonist 100%; activation, % at 3 µM; 360,000 compounds, 0.99% hits; AID 624467;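 active = activation above the mean activation of all test compounds in the run plus 3 SD, cut at about 38% in these data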
Target sequence (Q96RJ0 whole entry, looked up): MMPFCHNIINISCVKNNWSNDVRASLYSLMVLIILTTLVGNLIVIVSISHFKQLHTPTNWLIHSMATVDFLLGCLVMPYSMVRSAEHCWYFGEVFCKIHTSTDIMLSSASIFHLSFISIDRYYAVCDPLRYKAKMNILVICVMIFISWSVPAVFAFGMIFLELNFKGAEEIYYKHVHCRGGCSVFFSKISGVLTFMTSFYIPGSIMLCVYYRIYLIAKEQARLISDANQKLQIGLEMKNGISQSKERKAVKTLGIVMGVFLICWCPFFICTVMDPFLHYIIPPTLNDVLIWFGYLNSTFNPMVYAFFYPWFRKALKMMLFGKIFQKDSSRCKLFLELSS
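Test system: RD-HGA16 (CHO) cells co-expressing Gα16 and hTAAR1; dosing: one-point dosing at 3 µM (nominal); timing: 17-24 h seeding, 75 min 37 °C dye, 30 min RT; signal: kinetic Fluo-8 calcium fluorescence; read-out basis: % activation relative to PEA EC100 response; controls: DMSO and PEA EC100; replicates: n 1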
CHO parental Ca = signal in parental CHO cells, OX1R antagonist counter-screen. 330,000 compounds, 0.63% hits. parental CHO-K1, ATP-induced calcium, Fluo-8 fluorescence. AID 463079. inhibition, % at 5.6 µM;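 active = inhibition above that plate's mean sample inhibition plus 3 SD, cut at about 26% in these data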;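 note: 0% = ATP-challenged DMSO wells and 100% = DMSO wells without ATP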
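Test system: parental CHO cells; detection: calcium-sensitive Fluo-8 fluorescence; evaluation: percent inhibition of calcium signal; also added: ATP as calcium-mobilizing challenge; repeats: one well per compound; control set: ATP-challenged DMSO wells low, unchallenged DMSO wells high; compound: single nominal dose of 5.6 µM per compound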
GPR7 antag = blocks human GPR7 receptor signaling | P48145 | GPR7-expressing cells, fluorescence antagonist assay | inhibition, % at 4.4 µM | 290,000 compounds, 1.1% hits | AID 1861; in the data active = inhibition above about 16%, passing the limit was not always enough;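 note: cells stimulated with the agonist NPW; 0% = agonist with vehicle and 100% = vehicle without agonist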
Target sequence (P48145 whole entry, looked up): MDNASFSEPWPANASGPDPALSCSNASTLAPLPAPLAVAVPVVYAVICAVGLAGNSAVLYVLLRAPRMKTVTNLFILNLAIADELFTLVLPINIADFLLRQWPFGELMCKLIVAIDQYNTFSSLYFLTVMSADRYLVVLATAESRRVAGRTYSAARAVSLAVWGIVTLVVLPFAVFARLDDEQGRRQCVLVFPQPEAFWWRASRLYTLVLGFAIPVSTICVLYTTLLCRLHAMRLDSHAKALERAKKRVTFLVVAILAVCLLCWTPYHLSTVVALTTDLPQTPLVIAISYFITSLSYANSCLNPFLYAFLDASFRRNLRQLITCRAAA
TAAR1 antag = human TAAR1 antagonism. inhibition, % at 3 µM. 360,000 compounds, 1.5% hits. Q96RJ0. AID 624466. CHO RD-HGA16 TAAR1, Fluo-8 calcium fluorescence, antagonist;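 active = inhibition above a per-plate cutoff, the mean inhibition of test compounds on that plate plus 3 SD, cut at about 49% in these data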;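 note: 0% = DMSO plus EC80 beta-PEA response and 100% = DMSO alone without agonist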
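Test system – hTAAR1-expressing CHO RD-HGA16 cells, Gα16-coupled · Reagent – β-PEA at EC80 concentration, post-compound challenge · Compound dosing – 3 µM, single point · Timing – 140 s kinetic read after compound, 140 s after agonist · Detection – Fluo-8 intracellular calcium dye fluorescence, real-time kinetic reads · Control set – DMSO and EC80 PEA controls · Repeats – n of 1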
GPR7 antag cf = human GPR7 antagonism, confirmation assay | shares compounds with GPR7 antag | GPR7-expressing cells, calcium fluorescence antagonist mode | inhibition, % at 4.4 µM | 2,400 compounds, 52% hits; in the data active = inhibition above about 24%;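 note: stimulated with the GPR7 agonist NPW; 0% = agonist plus vehicle and 100% = vehicle alone without agonist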
MCHR1 antagonist = counter-screen for GPR7 antagonists: antagonists of human MCHR1. MCHR1-expressing cells, fluorescence antagonist assay. AID 2148. inhibition, % at 4.4 µM. shares compounds with GPR7 antag. 2,400 compounds, 62% hits; in the data active = inhibition above about 22%;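 note: 0% = vehicle with agonist and 100% = vehicle without agonist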
The depositor's hits bear a star; x = not tested or not shown.

SMILES	OX1R antag-1	OX1R antag-2	TAAR1 ag	CHO parental Ca	GPR7 antag	TAAR1 antag	GPR7 antag cf	MCHR1 antagonist
CCCCN(C(=O)CSc1nnnn1C)C1CCS(=O)(=O)C1 (configuration not stated)	-4.3	3.3	-0.2	0.4	x	9.4	x	x
C#CCn1cc(CNC[C@H]2O[C@@H](n3cnc4c(=O)[nH]c(N)nc43)[C@H](O)[C@@H]2O)c2ccccc21	x	x	0.3	x	x	11.8	x	x
O=C(c1cccs1)N1CCC(c2ccccc2)C1 (configuration not stated)	-4.2	16.8	15.6	-13.4	21.0*	11.2	6.9	-5.5
O=c1c2cc([N+](=O)[O-])cc([N+](=O)[O-])c2[nH]n1-c1ccccc1	-11.5	6.1	2.3	-1.9	-5.8	-21.0	x	x
Cc1ccc(C(C)C)c(OCCNCc2ccccc2)c1	-24.8	25.5	22.9	1.5	29.8*	27.1	20.6	68.0*
CNC[C@@H](Cc1ccccc1)NC[C@@H](CC1CCCCC1)NCCCc1ccccc1	-6.3	13.5	35.2	8.2	64.7*	33.2	81.8*	93.0*
COc1ccc(CC(=O)N2CCN=C2SCc2cccc([N+](=O)[O-])c2)cc1	-24.0	26.9	2.1	-13.9	21.3*	1.5	41.0*	58.4*
Fc1ccc(NC(=S)NCCc2ccccc2)c(F)c1F	16.9	10.4	25.5	-10.5	28.0*	13.0	7.7	55.1*
O=C(NCCN1CCC(n2c(=O)[nH]c3ccccc32)CC1)c1ccc(OC(F)(F)F)cc1	x	x	4.2	x	x	3.2	x	x
O=C1C2C3c4ccccc4C(c4ccccc43)C2C(=O)N1c1ccncc1 (configuration not stated)	x	x	1.1	x	-1.9	19.8	x	x
CCCN(CCC)CCOc1cc(C)ccc1C(C)C	-31.4	15.3	22.6	-24.1	24.4*	11.2	31.0*	19.5
CCOc1cc(CNCCO)cc(Br)c1OCc1ccc(Cl)cc1Cl	40.5*	-7.3	11.2	18.9	42.2*	-4.4	68.1*	76.8*
Cc1ccc2nc(C)c3c(c2c1)N(c1ccc(F)cc1)CC3	-7.0	8.9	5.5	-10.7	34.9*	-30.1	42.4*	31.0*
O=C(CSc1cccc(C(F)(F)F)c1)N1CCN(S(=O)(=O)c2ccccc2)CC1	-6.6	12.7	15.2	-6.3	34.0*	6.3	2.6	5.8
CC(C)(C)n1nc2c(c1NC(=O)c1c(F)cccc1F)CS(=O)(=O)C2	-5.9	12.4	3.9	7.3	43.2*	-12.2	28.5*	21.8*
CC1CC(=O)Nc2ccccc2N1C(=O)COc1ccccc1C(N)=O (configuration not stated)	x	x	3.5	x	x	-30.7	x	x
CCCC(C)C(=O)Nc1ncc(S(=O)(=O)c2ccc([N+](=O)[O-])cc2)s1 (configuration not stated)	28.4	11.9	89.5*	29.6	64.6*	62.2*	69.9*	87.1*
CC1CCCN(S(=O)(=O)c2ccc(S(=O)(=O)NC(C)c3cccs3)cc2)C1 (configuration not stated)	-8.6	11.4	10.6	0.8	47.9*	13.5	53.2*	31.9*
CCOn1c(=O)c[n+]([O-])c2ccccc21	-8.0	40.4	3.1	-6.9	-18.6	-24.9	x	x
COCCNC(=O)C1(C)CCCN(Cc2ccc(-c3ccccc3)o2)C1 (configuration not stated)	x	x	-0.9	x	x	-0.9	x	x
COC(=O)C[C@@H]1C=C[C@@H](NC(C)=O)[C@@H](CO)O1	x	x	1.8	x	x	-0.9	x	x
CCOc1ccc(NC(=O)Cn2ncc3ccccc32)cc1	x	x	-1.7	x	-1.6	4.5	x	x
Cc1cccc(N(CC(=O)NC2CCCCC2)C(=O)CCCC(=O)Nc2ccccn2)c1C	-23.9	2.4	-0.5	-15.0	29.4*	-0.2	21.1	12.4
O=C1CC(=Nc2ccc([N+](=O)[O-])cc2)NN1c1c(Cl)cc(Cl)cc1Cl	x	x	0.3	x	x	0.8	x	x
O=C(Nc1ccsc1C(=O)O)c1ccc(Cl)cc1	-3.9	-3.7	-2.1	-7.1	46.0*	-18.6	3.2	5.2
SMILES	OX1R antag-1	OX1R antag-2	TAAR1 ag	CHO parental Ca	GPR7 antag	TAAR1 antag	GPR7 antag cf	MCHR1 antagonist
Cc1ccc(Nc2nc(N)nc(CSc3nc(C)cc(C)n3)n2)cc1	-34.0	38.1	6.0	-20.2	25.7*	-6.2	15.2	14.5
O=C(c1ccccc1F)N1CCCC(N2CCN(Cc3ccc4c(c3)OCO4)CC2)C1 (configuration not stated)	x	x	-1.1	x	x	-12.8	x	x
NC(=S)N=Nc1c(O)[nH]c2c(Br)cc(Br)cc12	-23.9	34.4	-0.3	-13.4	33.5*	3.7	9.3	27.6*
Cc1ccc(-c2csc(NC(=O)/C=C/c3cccs3)n2)cc1C	-20.8	5.4	0.0	-1.2	-2.0	28.9	x	x
COc1cccc(C(c2nnnn2Cc2ccco2)N2CCN(c3cccc(C)c3C)CC2)c1OC (configuration not stated)	-5.0	20.7	6.3	-18.6	22.5*	21.1	13.8	60.4*
CC(=O)c1ccc(-n2nnnc2SCC(=O)N2CCc3ccccc3C2)cc1	x	x	16.1	x	29.1*	9.0	9.7	11.9
COc1cc(C(=O)N/N=C/c2sccc2C)cc(OC)c1OC	x	x	4.4	x	28.2*	-6.2	29.2*	30.8*
CCOc1ccc(NC(=O)c2ccc3c(=O)n(-c4ccc(OC)cc4OC)c(=S)[nH]c3c2)cc1	-5.9	5.8	31.0	15.7	24.5*	27.2	43.9*	64.6*
O=C(Nc1sc(-c2ccccc2)cc1C(=O)O)c1ccccc1	-11.1	20.4	-1.7	-2.9	-14.3	18.2	x	x
Cc1ccc(C)c(S(=O)(=O)N2CCN(C(=O)/C=C/c3ccco3)CC2)c1	-15.8	3.1	-0.9	-11.9	x	10.8	x	x
COC(=O)c1c(NC(=O)CN2CCCC(C)C2)c2c(C)cccc2n1C (configuration not stated)	-22.2	2.7	4.7	-18.3	25.9*	-0.7	14.1	27.1*
Cc1ccc(OCC(=O)NCc2cccnc2)cc1	-2.9	18.8	3.5	-10.9	24.0*	-4.7	-4.9	5.3
